# According to ChEMBL document CHEMBL4689842, “EUbOPEN Chemogenomics Library wave 1” (2021):
# Tested on: HEK-293T
# Experiment: Multiplex assay against HEK293T;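 for Population Tubulin-Different-Phenotype (%): share of the cells with healthy nuclei that show this phenotype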
# Type: toxicity, cell-based
# Settings: human
# In short: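 Phenotypes for tubulin, mitochondrial mass and membrane permeability are expressed as per cents of healthy-nucleus cells. Cells were stained live at seeding with Hoechst33342, BioTracker Green Microtubule Cytoskeleton Dye, MitoTracker Red and Annexin V Alexa Fluor 680, then imaged after compound addition on a CQ1 microscope at 37°C and 5% CO2. Machine-learning gating in CellPathfinder separated Hoechst high-intensity objects from normal cells, divided normal cells by nuclear state (healthy, pyknosed, fragmented) and divided pyknosed cells into mitotic or apoptotic.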
# [1] = 12 h, 1 µM, compound concentration 1 uM, replicate 1
# [2] = 12 h, 1 µM, compound concentration 1 uM, replicate 2
# [3] = 12 h, 10 µM, compound concentration 10 uM, replicate 1
# [4] = 12 h, 10 µM, compound concentration 10 uM, replicate 2
# [5] = 24 h, 1 µM, compound concentration 1 uM, replicate 1
# [6] = 24 h, 1 µM, compound concentration 1 uM, replicate 2
# [7] = 24 h, 10 µM, compound concentration 10 uM, replicate 1
# [8] = 24 h, 10 µM, compound concentration 10 uM, replicate 2
# [9] = 48 h, 1 µM, compound concentration 1 uM, replicate 1
# [10] = 48 h, 1 µM, compound concentration 1 uM, replicate 2
# [11] = 48 h, 10 µM, compound concentration 10 uM, replicate 1
# [12] = 48 h, 10 µM, compound concentration 10 uM, replicate 2
smiles,measurement,setting,value
c1cn2cc(-c3ccc4cn[nH]c4c3)nc(Nc3ccc(N4CCOCC4)cc3)c2n1 [ENTOSPLETINIB],Population Apoptotic (%),[1],54%
same,Population Fragmented Nuclei (%),[1],8%
same,Population Healthy Nuclei (%),[1],40%
same,Population Hoechst High Intensity Objects (%),[1],16%
same,Population Membrane Permeable-Phenotype (%),[1],0%
same,Population Mitochondria Different-Phenotype (%),[1],95%
same,Population Mitotic Cells (%),[1],45%
same,Population Normal (%),[1],83%
same,Population Pyknosed Nuclei (%),[1],50%
same,Population Tubulin-Different-Phenotype (%),[1],74%
same,Total Cell Count,[1],207
same,Population Apoptotic (%),[2],22%
same,Population Fragmented Nuclei (%),[2],2%
same,Population Healthy Nuclei (%),[2],36%
same,Population Hoechst High Intensity Objects (%),[2],4%
same,Population Membrane Permeable-Phenotype (%),[2],10%
same,Population Mitochondria Different-Phenotype (%),[2],57%
same,Population Mitotic Cells (%),[2],77%
same,Population Normal (%),[2],95%
same,Population Pyknosed Nuclei (%),[2],60%
same,Population Tubulin-Different-Phenotype (%),[2],57%
same,Total Cell Count,[2],197
same,Population Apoptotic (%),[3],41%
same,Population Fragmented Nuclei (%),[3],77%
same,Population Healthy Nuclei (%),[3],6%
same,Population Hoechst High Intensity Objects (%),[3],27%
same,Population Membrane Permeable-Phenotype (%),[3],8%
same,Population Mitochondria Different-Phenotype (%),[3],89%
same,Population Mitotic Cells (%),[3],58%
same,Population Normal (%),[3],72%
same,Population Pyknosed Nuclei (%),[3],16%
same,Population Tubulin-Different-Phenotype (%),[3],81%
same,Total Cell Count,[3],1068
same,Population Apoptotic (%),[4],35%
same,Population Fragmented Nuclei (%),[4],52%
same,Population Healthy Nuclei (%),[4],8%
same,Population Hoechst High Intensity Objects (%),[4],22%
same,Population Membrane Permeable-Phenotype (%),[4],7%
same,Population Mitochondria Different-Phenotype (%),[4],85%
same,Population Mitotic Cells (%),[4],64%
same,Population Normal (%),[4],77%
same,Population Pyknosed Nuclei (%),[4],38%
same,Population Tubulin-Different-Phenotype (%),[4],85%
same,Total Cell Count,[4],431
same,Population Apoptotic (%),[5],43%
same,Population Fragmented Nuclei (%),[5],6%
same,Population Healthy Nuclei (%),[5],52%
same,Population Hoechst High Intensity Objects (%),[5],15%
same,Population Membrane Permeable-Phenotype (%),[5],6%
same,Population Mitochondria Different-Phenotype (%),[5],93%
same,Population Mitotic Cells (%),[5],56%
same,Population Normal (%),[5],84%
same,Population Pyknosed Nuclei (%),[5],41%
same,Population Tubulin-Different-Phenotype (%),[5],72%
same,Total Cell Count,[5],227
same,Population Apoptotic (%),[6],24%
same,Population Fragmented Nuclei (%),[6],4%
same,Population Healthy Nuclei (%),[6],60%
same,Population Hoechst High Intensity Objects (%),[6],2%
same,Population Membrane Permeable-Phenotype (%),[6],5%
same,Population Mitochondria Different-Phenotype (%),[6],48%
same,Population Mitotic Cells (%),[6],75%
same,Population Normal (%),[6],97%
same,Population Pyknosed Nuclei (%),[6],35%
same,Population Tubulin-Different-Phenotype (%),[6],61%
same,Total Cell Count,[6],259
same,Population Apoptotic (%),[7],33%
same,Population Fragmented Nuclei (%),[7],75%
same,Population Healthy Nuclei (%),[7],8%
same,Population Hoechst High Intensity Objects (%),[7],28%
same,Population Membrane Permeable-Phenotype (%),[7],11%
same,Population Mitochondria Different-Phenotype (%),[7],85%
same,Population Mitotic Cells (%),[7],66%
same,Population Normal (%),[7],71%
same,Population Pyknosed Nuclei (%),[7],15%
same,Population Tubulin-Different-Phenotype (%),[7],75%
same,Total Cell Count,[7],988
same,Population Apoptotic (%),[8],40%
same,Population Fragmented Nuclei (%),[8],51%
same,Population Healthy Nuclei (%),[8],12%
same,Population Hoechst High Intensity Objects (%),[8],20%
same,Population Membrane Permeable-Phenotype (%),[8],4%
same,Population Mitochondria Different-Phenotype (%),[8],88%
same,Population Mitotic Cells (%),[8],59%
same,Population Normal (%),[8],79%
same,Population Pyknosed Nuclei (%),[8],35%
same,Population Tubulin-Different-Phenotype (%),[8],93%
same,Total Cell Count,[8],430
same,Population Apoptotic (%),[9],43%
same,Population Fragmented Nuclei (%),[9],10%
same,Population Healthy Nuclei (%),[9],71%
same,Population Hoechst High Intensity Objects (%),[9],7%
same,Population Membrane Permeable-Phenotype (%),[9],1%
same,Population Mitochondria Different-Phenotype (%),[9],56%
same,Population Mitotic Cells (%),[9],56%
same,Population Normal (%),[9],92%
same,Population Pyknosed Nuclei (%),[9],17%
same,Population Tubulin-Different-Phenotype (%),[9],45%
same,Total Cell Count,[9],307
same,Population Apoptotic (%),[10],18%
same,Population Fragmented Nuclei (%),[10],6%
same,Population Healthy Nuclei (%),[10],74%
same,Population Hoechst High Intensity Objects (%),[10],2%
same,Population Membrane Permeable-Phenotype (%),[10],5%
same,Population Mitochondria Different-Phenotype (%),[10],21%
same,Population Mitotic Cells (%),[10],81%
same,Population Normal (%),[10],97%
same,Population Pyknosed Nuclei (%),[10],19%
same,Population Tubulin-Different-Phenotype (%),[10],55%
same,Total Cell Count,[10],378
same,Population Apoptotic (%),[11],23%
same,Population Fragmented Nuclei (%),[11],64%
same,Population Healthy Nuclei (%),[11],18%
same,Population Hoechst High Intensity Objects (%),[11],25%
same,Population Membrane Permeable-Phenotype (%),[11],6%
same,Population Mitochondria Different-Phenotype (%),[11],43%
same,Population Mitotic Cells (%),[11],76%
same,Population Normal (%),[11],74%
same,Population Pyknosed Nuclei (%),[11],16%
same,Population Tubulin-Different-Phenotype (%),[11],57%
same,Total Cell Count,[11],913
same,Population Apoptotic (%),[12],26%
same,Population Fragmented Nuclei (%),[12],47%
same,Population Healthy Nuclei (%),[12],25%
same,Population Hoechst High Intensity Objects (%),[12],20%
same,Population Membrane Permeable-Phenotype (%),[12],4%
same,Population Mitochondria Different-Phenotype (%),[12],71%
same,Population Mitotic Cells (%),[12],73%
same,Population Normal (%),[12],79%
same,Population Pyknosed Nuclei (%),[12],27%
same,Population Tubulin-Different-Phenotype (%),[12],93%
same,Total Cell Count,[12],444
